Assay results reported in ChEMBL document CHEMBL4765431, “Novel phthalide derivatives: Synthesis and anti-inflammatory activity in vitro and in vivo” (Eur J Med Chem, 2020).
Calls of active or inactive are those of the source. The rule behind the calls is not given here.

How the values were obtained:
RAW264.7 [1] = assay: Inhibition of NF-kappaB activation in mouse RAW264.7 cells assessed as reduction in LPS-induced IkappaB protein degradation at 0.5 to 2 uM preincubated for 1 hr followed by LPS stimulation and measured after 30 mins by Western blotting analysis; assay type: cell-based; settings: dose 0.5-2 µM, time 90.0 min
Method in brief: (§1)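 Pretreatment 1 h with 0.5–2 µM, then LPS 0.5 µg/mL for 30 min. p-IκB, IκB, p-p65, p65, ERK, JNK, p38 and their phosphorylated forms, plus β-actin, detected by Western blot (RIPA lysis, SDS-PAGE, PVDF, primary 16 h at 4 °C, HRP secondary 1:5000, ECL).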

RAW264.7 [2] = assay: Inhibition of NF-kappaB activation in mouse RAW264.7 cells assessed as reduction in LPS-induced p65 phosphorylation at 0.5 to 2 uM preincubated for 1 hr followed by LPS stimulation and measured after 30 mins by Western blotting analysis; assay type: cell-based; settings: dose 0.5-2 µM, time 90.0 min; method in brief: as §1
RAW264.7 [3] = assay: Inhibition of NF-kappaB activation in mouse RAW264.7 cells assessed as reduction in LPS-induced p65 nuclear translocation at 0.5 to 2 uM preincubated for 1 hr followed by LPS stimulation and measured after 30 mins by Western blotting analysis; assay type: cell-based; settings: dose 0.5-2 µM, time 90.0 min
RAW264.7 [4] = assay: Inhibition of MAPK signalling activation in mouse RAW264.7 cells assessed as reduction in LPS-induced JNK phosphorylation at 0.5 to 2 uM preincubated for 1 hr followed by LPS stimulation by Western blotting analysis; assay type: cell-based; settings: dose 0.5-2 µM, TDE = time-dependent effect; method in brief: as §1
RAW264.7 [5] = assay: Inhibition of MAPK signalling activation in mouse RAW264.7 cells assessed as reduction in LPS-induced ERK phosphorylation at 0.5 to 2 uM preincubated for 1 hr followed by LPS stimulation by Western blotting analysis; assay type: cell-based; settings: dose 0.5-2 µM, TDE = time-dependent effect; method in brief: as §1
RAW264.7 [6] = assay: Cytotoxicity against mouse RAW264.7 cells assessed as reduction in cell viability incubated for 24 hrs in presence of LPS by MTT assay; assay type: cell-based; settings: RAW264.7, 24 h
Rattus norvegicus = assay: Antiarthritic activity in Sprague-Dawley rat model of arthritis assessed as reduction in CFA-induced synovial hyperplasia at 20 mg/kg, ig administered daily for 28 days starting from 14 days post-immunization and measured every 3 days by H and E staining based histopathological analysis; assay type: functional, organism-based; settings: time 28.0 day
Method in brief: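 AA rats (male SD, CFA intradermal into right hind paw) dosed intragastrically once daily at 20 or 40 mg/kg from day 14 to day 28. Killed after 29 days. Ankle joints fixed in 4% neutral buffered paraformaldehyde, decalcified in 10% EDTA, sectioned and H&E stained. Scored for synovial hyperplasia, inflammatory cell infiltration and cartilage destruction.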

RAW264.7 [7] = assay: Anti-inflammatory activity in mouse RAW264.7 cells assessed as inhibition of LPS-induced COX-2 protein expression preincubated for 1 hr followed by LPS stimulation and measured after 24 hrs by Western blot analysis; assay type: functional, cell-based; settings: dose 0.5-2 µM, time 25.0 hrs
Method in brief: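 Cells pretreated 1 h with 0.5, 1, 2 µM, then LPS 0.5 µg/mL for 24 h. iNOS, COX-2 and β-actin detected by Western blot (RIPA lysis, PVDF, primary 16 h at 4 °C, HRP secondary, ECL). Blots representative of three separate experiments.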

**Q.** Which inhibition (RAW264.7 [1]) does the source give for `COc1cc(OC)c2c(c1)C(C(O)c1ccc(OCc3ccc(F)cc3)cc1)OC2=O` (stereo not drawn) here?
**A.** Its inhibition is “Active”.

**Q.** And the inhibition (RAW264.7 [2])?
**A.** The inhibition was “Active”.

**Q.** What about the inhibition (RAW264.7 [3]) of the same compound?
**A.** Its inhibition is “Active”.

**Q.** And the inhibition (RAW264.7 [4])?
**A.** Its inhibition is “Tde”.

**Q.** What about the inhibition (RAW264.7 [5]) of the same compound?
**A.** Its inhibition is “Tde”.

**Q.** What about the IC50 (RAW264.7 [6]) of the same compound?
**A.** The IC50 was > 40 µM.

**Q.** What about the Activity (Rattus norvegicus) of the same compound?
**A.** The Activity was “Active”.

**Q.** And the inhibition (RAW264.7 [7])?
**A.** The inhibition was “Dose-dependent effect”.
